Values after ≈ are worked out from the molar mass of the structure shown.
Columns and labels:
[1] = Kinetic solubility of the compound; format: physicochemical; settings: for solubility kinetic: read-out: Kinetic_solubility
[2] = Passive permeability in MDCK cells at 2 uM after 90 mins by LC-MS/MS analysis; format: ADME, cell-based, Canis lupus familiaris; settings: dog; for Papp at […], 2 µM: MDCK, read-out: permeability; for permeability: mdck, 2 µM
Method in brief: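 Low-efflux MDCK cells (MDCK-LE) on 96-well inserts, used on day 4. Monodirectional transport of 2 μM drug in transport buffer with 0.1% DMSO at 37 °C. Donor and receiver sampled at 0 and 90 min for LC−MS/MS. Donor pH 6.5 and 7.4, receiver pH 7.4.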

KARPAS-422 = assay: Antiproliferative activity against human KARPAS422 cells after 72 hrs by resazurin assay; format: functional, cell-based
Liver = assay: (§1) Intrinsic clearance in human liver microsomes assessed per mg protein at 1 uM preincubated for 10 mins followed by NADPH addition measured after 45 mins by LC-MS/MS analysis; format: ADME, microsome; settings: microsomes, 0.75 h, 1 µM
Method in brief: (§2)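 Test compound (1 μM) with pooled liver microsomes (0.8 mg/mL protein) in 100 mM potassium phosphate pH 7.4, 10 min preincubation, started with 2 mM NADPH, 45 min at 37 °C, in triplicate. Samples quenched with cold methanol containing buspirone internal standard, analysed by LC−MS/MS. CLint derived from t1/2 of parent loss (log-linear slope).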

[3] = Lipophilicity, log D of the compound at pH 7.4; settings: buffer
[4] = target: Histone-lysine N-methyltransferase EZH2 (Homo sapiens, UniProt Q15910); assay: Inhibition of EZH2 in human KARPAS422 cells assessed as reduction in H3K27me3 level after 72 hrs by ELISA
[5] = target: Histone-lysine N-methyltransferase EZH2 (Homo sapiens, UniProt Q15910, Y641N); assay: Inhibition of EZH2 Y641N mutant (unknown origin) using oligonucleosomes as substrate after 60 mins in presence of [3H]SAM by scintillation counting analysis
[6] = as §1; format: ADME, microsome; settings: liver microsomes, read-out: CLH; method in brief: as §2

Sequence of Histone-lysine N-methyltransferase EZH2 (Homo sapiens, UniProt Q15910, Y641N) (Q15910 whole entry Y641N): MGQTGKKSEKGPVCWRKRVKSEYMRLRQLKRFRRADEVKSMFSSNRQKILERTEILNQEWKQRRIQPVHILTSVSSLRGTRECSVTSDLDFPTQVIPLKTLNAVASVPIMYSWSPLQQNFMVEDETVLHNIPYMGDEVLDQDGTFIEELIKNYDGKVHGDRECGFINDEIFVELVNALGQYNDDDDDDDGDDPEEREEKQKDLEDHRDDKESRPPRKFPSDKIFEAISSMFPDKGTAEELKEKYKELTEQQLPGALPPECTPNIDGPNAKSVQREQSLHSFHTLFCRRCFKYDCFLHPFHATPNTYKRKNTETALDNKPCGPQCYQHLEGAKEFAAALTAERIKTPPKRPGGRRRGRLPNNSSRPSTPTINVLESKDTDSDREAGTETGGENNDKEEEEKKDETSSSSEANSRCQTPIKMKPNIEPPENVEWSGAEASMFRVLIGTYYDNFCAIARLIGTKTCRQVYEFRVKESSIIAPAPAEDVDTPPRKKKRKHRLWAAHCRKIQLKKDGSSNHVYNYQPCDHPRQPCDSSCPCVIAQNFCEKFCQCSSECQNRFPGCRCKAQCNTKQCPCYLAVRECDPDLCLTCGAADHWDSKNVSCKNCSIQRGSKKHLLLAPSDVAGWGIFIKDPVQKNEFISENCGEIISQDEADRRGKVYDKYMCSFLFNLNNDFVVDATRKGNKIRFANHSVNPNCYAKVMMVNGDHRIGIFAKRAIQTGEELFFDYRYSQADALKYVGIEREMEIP
Sequence of Histone-lysine N-methyltransferase EZH2 (Homo sapiens, UniProt Q15910) (Q15910 whole entry): as the sequence (Q15910 whole entry Y641N) above, with N641Y counted along it

| SMILES | solubility kinetic [1] [µM] | Papp at […], 2 µM [2] [×10⁻⁶ cm/s] | IC50 (KARPAS-422; karpas-422) [nM] | microsomal CLint (Liver) [µL/min/mg] | logD ([3]; pH 7.4, logD) | IC50 [4] [nM] | Ki [5] [nM] | Kinetic_solubility [1] [µM] | permeability [2] [×10⁻⁶ cm/s] | microsomal CLint at 1 µM [6] [µL/min/mg] | logD ([3]; pH 7.4) | IC50 (KARPAS-422; Homo sapiens, KARPAS-422, 72 h) [nM] |
| --- | --- | --- | --- | --- | --- | --- | --- | --- | --- | --- | --- | --- |
| Cc1cc(C)c(CN2CCc3c(Cl)cc(C(CO)c4ccon4)c(Cl)c3C2=O)c(=O)[nH]1 (single isomer, unassigned; (+)) | 596 (≈ 276 µg/mL) | 5.8 | 122 | 21.2 | 2 | – | – | – | – | – | – | – |
| COC(c1cc(Cl)c2c(c1Cl)C(=O)N(Cc1c(C)cc(C)[nH]c1=O)CC2)C1CCN(C)CC1 (single isomer, unassigned; (+)) | 639 (≈ 315 µg/mL) | 2.7 | 11 | < 10.2 | 1.4 | 9 | < 0.1 | – | – | – | – | – |
| CCC(CO)c1cc(Cl)c2c(c1Cl)C(=O)N(Cc1c(C)cc(C)[nH]c1=O)CC2 (single isomer, unassigned; (+)) | – | 10.9 | 124 | 66.3 | 2.8 | 139 | 4.6 | 324 | – | – | – | – |
| COC(C)c1cc(Cl)c2c(c1Cl)C(=O)N(Cc1c(C)cc(C)[nH]c1=O)CC2 (stereo in doubt; (-)9a) | – | 26 | 282 | 158 | 3.3 | – | – | 55.3 | – | – | – | – |
| CCC(OC)c1cc(Cl)c2c(c1Cl)C(=O)N(Cc1c(C)cc(C)[nH]c1=O)CC2 (single isomer, unassigned; (+)) | – | 18.2 | 183 | 105 | – | 72 | 9 | 33 | – | – | – | – |
| COC(c1cc(Cl)c2c(c1Cl)C(=O)N(Cc1c(C)cc(C)[nH]c1=O)CC2)C1CS(=O)(=O)C1 (stereo in doubt; (+)-19a) | 161 (≈ 80.4 µg/mL) | 5.3 | 24 | 52.5 | – | – | – | – | – | – | – | – |
| COC(c1cc(Cl)c2c(c1Cl)C(=O)N(Cc1c(C)cc(C)[nH]c1=O)CC2)C1CCOC1 (single isomer, unassigned; (+)) | – | – | 50 | 128 | – | 47 | 1.9 | 439 | 18.7 | – | – | – |
| CCC(O)c1cc(Cl)c2c(c1Cl)C(=O)N(Cc1c(C)cc(C)[nH]c1=O)CC2 (stereo in doubt; (-)-3b) | 56 (≈ 22.9 µg/mL) | – | 3550 | 8 | – | 5350 | 420 | – | 15.7 | – | – | – |
| COc1cc(C)[nH]c(=O)c1CN1CCc2c(Cl)cc(C(OC)C3CCOC3)c(Cl)c2C1=O (single isomer, unassigned; form 1) | – | – | 113 | 97.2 | – | 110 | 42 | 521 | 8.4 | – | – | – |
| COC(c1cc(Cl)c2c(c1Cl)C(=O)N(Cc1c(C)cc(C)[nH]c1=O)CC2)C1CCS(=O)(=O)CC1 (stereo in doubt; (+)-18a) | 373 (≈ 197 µg/mL) | 6.3 | 24 | 40 | 2.2 | – | – | – | – | – | – | – |
| COC(c1cc(Cl)c2c(c1Cl)C(=O)N(Cc1c(C)cc(C)[nH]c1=O)CC2)C1CCS(=O)(=O)CC1 (single isomer, unassigned; (-)) | – | – | 970 | 15 | – | – | – | 415 | 5.7 | – | – | – |
| COC(c1cc(Cl)c2c(c1Cl)C(=O)N(Cc1c(C)cc(C)[nH]c1=O)CC2)C1CCOC1 (single isomer, unassigned; (-)10c) | – | – | 406 | 93.3 | – | 494 | 30 | 457 | 15.4 | – | – | – |
| COC(c1cc(Cl)c2c(c1Cl)C(=O)N(Cc1c(C)cc(C)[nH]c1=O)CC2)C1CCN(C(C)=O)CC1 (single isomer, unassigned; (+)) | 532 (≈ 277 µg/mL) | 11.5 | 22 | 92.6 | 2.9 | – | – | – | – | – | – | – |
| COc1cc(C)[nH]c(=O)c1CN1CCc2c(Cl)cc(C(OC)C3CCN(C(=O)CO)CC3)c(Cl)c2C1=O (single isomer, unassigned; (-)) | – | – | 250 | 12.6 | – | – | – | 453 | 1.1 | – | – | – |
| COc1cc(C)[nH]c(=O)c1CN1CCc2c(Cl)cc(C(OC)C3CCOC3)c(Cl)c2C1=O (single isomer, unassigned; form 2) | – | – | 269 | – | – | 391 | 92 | 505 | 8.2 | 75 | 2.4 | – |
| COc1cc(C)[nH]c(=O)c1CN1CCc2c(Cl)cc(C(OC)C3CCN(C(=O)CO)CC3)c(Cl)c2C1=O (single isomer, unassigned; (+)) | 480 (≈ 265 µg/mL) | 1.5 | 10 | 25.6 | 1.7 | – | – | – | – | – | – | – |
| Cc1cc(C)c(CN2CCc3c(Cl)cc([C@@H](CO)[C@@H]4CCCO4)c(Cl)c3C2=O)c(=O)[nH]1 | 550 (≈ 256 µg/mL) | 4.3 | – | – | 2.1 | 1570 | 135 | – | – | 70.3 | – | 1220 |
| COC(c1cc(Cl)c2c(c1Cl)C(=O)N(Cc1c(C)cc(C)[nH]c1=O)CC2)C1CS(=O)(=O)C1 (single isomer, unassigned) | – | – | 4830 | 23 | – | – | – | 159 | 6.1 | – | – | – |
| CCC(CO)c1cc(Cl)c2c(c1Cl)C(=O)N(Cc1c(C)cc(C)[nH]c1=O)CC2 (stereo in doubt; (-)-5b) | 443 (≈ 188 µg/mL) | – | 502 | – | – | 682 | 14 | – | 10.9 | 67.6 | 2.9 | – |
| COc1cc(C)[nH]c(=O)c1CN1CCc2c(Cl)cc(C(OC)C3CCOC3)c(Cl)c2C1=O (stereo in doubt; 22b) | – | – | 24 | 66.9 | – | 16 | 0.19 | 439 | 7.2 | – | – | – |
| COC(c1cc(Cl)c2c(c1Cl)C(=O)N(Cc1c(C)cc(C)[nH]c1=O)CC2)C1CCN(C)CC1 (single isomer, unassigned; (-)) | – | – | 2320 | – | – | 1130 | 260 | 499 | 2.3 | < 13.4 | 1.5 | – |
| COc1cc(C)[nH]c(=O)c1CN1CCc2c(Cl)cc(C(OC)C3(C)COC3)c(Cl)c2C1=O (stereo in doubt; (-)-24b) | – | – | 559 | – | – | 253 | 350 | 512 | 4.8 | 168 | 2.2 | – |
| Cc1cc(C)c(CN2CCc3c(Cl)cc([C@@H](CO)[C@@H]4CCOC4)c(Cl)c3C2=O)c(=O)[nH]1 | 537 (≈ 250 µg/mL) | 3 | – | – | 2 | 2910 | 1260 | – | – | 25.3 | – | 3950 |
